Reference: ChEMBL document CHEMBL4725407, “New cannabinoid receptor antagonists as pharmacological tool” (Bioorg Med Chem, 2020)
Calls of active or inactive are those of the source. The rule behind the calls is not given here.

What was measured:
[1] = target: Cannabinoid receptor 2 (Homo sapiens, UniProt P34972); test: Displacement of [3H]CP55940 from human CB2R transfected in HEK293EBNA cell membrane incubated for 90 mins by Microbeta TriLux based luminescence analysis; format: cell membranes, HEK293-EBNA
Chain of Cannabinoid receptor 2 (P34972 whole entry): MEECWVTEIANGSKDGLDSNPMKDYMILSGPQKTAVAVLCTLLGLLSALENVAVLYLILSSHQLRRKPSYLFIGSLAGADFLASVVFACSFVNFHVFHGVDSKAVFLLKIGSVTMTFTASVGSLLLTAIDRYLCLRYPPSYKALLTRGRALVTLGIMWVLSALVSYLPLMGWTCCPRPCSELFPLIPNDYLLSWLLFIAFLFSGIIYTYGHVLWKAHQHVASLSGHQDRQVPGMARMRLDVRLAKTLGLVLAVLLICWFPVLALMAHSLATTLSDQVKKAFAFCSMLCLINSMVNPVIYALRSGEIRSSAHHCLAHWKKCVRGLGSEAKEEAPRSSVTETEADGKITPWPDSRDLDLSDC

[2] = species: Mus musculus; test: Antagonist activity at cannabinoid receptor in ICR mouse vas deferens assessed as reduction of WIN55212-2-induced inhibition of electrically evoked contraction at 1 uM incubated for 10 mins prior to WIN55212-2 addition; format: tissue-based
[3] = target: T1, Cannabinoid receptor 1 (Homo sapiens, UniProt P21554); test: Displacement of [3H]CP55940 from human CB1R transfected in HEK293EBNA cell membranes incubated for 90 mins by Microbeta TriLux based luminescence analysis; parameters: species or system HEK293-EBNA
T1 sequence (P21554 whole entry): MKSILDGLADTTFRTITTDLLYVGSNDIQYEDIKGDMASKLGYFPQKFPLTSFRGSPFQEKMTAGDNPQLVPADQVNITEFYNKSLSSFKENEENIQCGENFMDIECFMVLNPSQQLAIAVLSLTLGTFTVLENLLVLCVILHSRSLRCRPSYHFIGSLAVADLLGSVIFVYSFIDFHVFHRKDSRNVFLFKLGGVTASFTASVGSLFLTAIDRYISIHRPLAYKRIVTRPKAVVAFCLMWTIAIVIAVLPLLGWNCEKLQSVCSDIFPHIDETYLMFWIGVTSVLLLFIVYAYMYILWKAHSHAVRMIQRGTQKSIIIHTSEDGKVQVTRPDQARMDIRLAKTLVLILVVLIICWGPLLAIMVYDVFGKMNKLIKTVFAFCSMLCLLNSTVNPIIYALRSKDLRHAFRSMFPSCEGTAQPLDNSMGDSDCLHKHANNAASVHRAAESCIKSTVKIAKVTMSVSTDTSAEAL

[4] = tested on: HEK293-EBNA; test: Selectivity index, ratio of Ki for human CB1R transfected in HEK293EBNA cell membrane to ratio of Ki for human CB2R transfected in HEK293EBNA cell membrane incubated for 90 mins by Microbeta TriLux based luminescence analysis
Procedure, shortened: (§1)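 Membranes of HEK293EBNA cells expressing human CB1 (~0.415 mg/mL protein) or CB2 (~0.18 mg/mL) incubated 90 min at 30 °C with [³H]-CP55940 (0.54 nM CB1; 0.33 nM CB2) and competitor, in Tris buffer pH 7.4 with EDTA, MgCl₂, BSA. Filtered, washed, bound radioactivity counted; IC50 by curve fitting, Ki by Cheng–Prusoff; selectivity = Ki CB1/Ki CB2.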

[5] = target: T1, Cannabinoid receptor 1; test: Displacement of [3H]CP55940 from human CB1R transfected in HEK293EBNA cell membrane incubated for 90 mins by Microbeta TriLux based luminescence analysis relative to control; format: cell membranes; settings: HEK293-EBNA; procedure, shortened: as §1
[6] = tested on: MC3T3-E1; test: Cytotoxicity against mouse MC3T3-E1 cell assessed as reduction in cell viability at 1 uM incubated for 48 hrs by MTT assay; format: cell-based; settings: mc3t3-e1, 48 h
Procedure, shortened: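 MC3T3-E1 cells in 96-well plates, 24 h in DMEM/10% FBS, then 48 h with compound at 10⁻⁶ M or vehicle; viability by MTT reduction; three experiments in sextuplicate.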

[7] = target: Cannabinoid receptor 2 (Mus musculus) (UniProt P47936); test: Agonist activity at CB2 receptor in mouse MC3T3-E1 cells assessed as induction of bone activity by measuring increase in collagen I gene expression at 1 uM incubated for 72 hrs by real time PCR analysis; format: cell-based
Chain of Cannabinoid receptor 2 (Mus musculus) (P47936 whole entry): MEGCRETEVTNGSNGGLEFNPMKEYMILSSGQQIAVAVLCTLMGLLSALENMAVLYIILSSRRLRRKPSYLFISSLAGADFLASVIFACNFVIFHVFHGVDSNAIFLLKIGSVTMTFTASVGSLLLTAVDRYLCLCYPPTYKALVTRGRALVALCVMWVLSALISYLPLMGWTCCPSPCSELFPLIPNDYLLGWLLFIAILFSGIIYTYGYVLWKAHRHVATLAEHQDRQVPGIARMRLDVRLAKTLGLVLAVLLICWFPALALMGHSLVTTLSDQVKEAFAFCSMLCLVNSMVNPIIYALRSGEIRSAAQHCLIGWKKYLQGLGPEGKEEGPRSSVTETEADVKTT
Procedure, shortened: (§2)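 MC3T3-E1 cells in DMEM/10% FBS for 24 h; attached cells moved to osteogenic medium (50 μg/mL ascorbic acid, 10⁻⁹ M dexamethasone, 10 mM β-glycerophosphate) with agent (HU308 10⁻⁶–10⁻⁸ M; antagonists 10⁻⁶ M) or vehicle, 72 h at 37 °C, 5% CO₂. Collagen type I mRNA from total RNA by RT-qPCR, ΔΔCT relative quantification; three experiments in triplicate.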

[8] = target: Cannabinoid receptor 2 (Mus musculus) (UniProt P47936); test: Antagonist activity at CB2 receptor in mouse MC3T3-E1 cells assessed as inhibition of HU308-induced collagen I gene expression at 1 uM pretreated with compound and HU308 for 24 hrs followed by further incubation with HU308 for 48 hrs by real time PCR analysis; format: cell-based; settings: filed as antagonist, time 72.0 hrs
Procedure, shortened: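 MC3T3-E1 cells seeded 24 h in DMEM/10% FBS, then pre-treated 24 h in osteogenic medium (ascorbic acid, dexamethasone, β-glycerophosphate) with 10⁻⁶ M antagonist plus HU308 10⁻⁸ M; medium then replaced by osteogenic medium with HU308 10⁻⁸ M alone (controls vehicle) for 48 h more. Collagen I mRNA by RT-qPCR, ΔΔCT; three experiments in triplicate.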

[9] = target: Cannabinoid receptor 2 (Mus musculus) (UniProt P47936); test: Agonist activity at CB2 receptor in mouse MC3T3-E1 cells assessed as induction of bone activity by measuring increase in collagen I gene expression at 0.01 to 1 uM incubated for 72 hrs by real time PCR analysis; format: cell-based; settings: filed as agonist, dose microM 0.01-1, time 72.0 hrs; procedure, shortened: as §2

In the case of COc1ccc(COc2n[nH]c3ccc([N+](=O)[O-])cc23)cc1, the Ki [1] is reported as 1.8 µM, the inhibition [2] is reported as “inactive” and the Ki [3] is reported as greater than 40 µM. The Ratio Ki [4] was greater than 22.2.
With c1ccc2c(c1)c(OCC1CCCCC1)nn2CC1CCCCC1 the inhibition [2] was “inactive” and the Ratio Ki [4] was 0.2.
Cn1nc(OCCc2ccccc2)c2cc([N+](=O)[O-])ccc21 was tested, and the Ki [1] was 1.2 µM, the inhibition [2] was “inactive” and the Ki [3] was greater than 40 µM. For the same compound, the inhibition [5] was 25% and the Ratio Ki [4] was greater than 33.3.
For CCCn1nc(OCc2ccc3ccccc3c2)c2cc(N)ccc21, the Ki [1] was 2.9 µM, the inhibition [2] was “inactive” and the Ki [3] was 1.6 µM. The Ratio Ki [4] was 0.6.
In the case of c1ccc(COc2nn(Cc3ccccc3)c3ccccc23)cc1, the inhibition [2] is reported as “inactive” and the Ratio Ki [4] is reported as 0.7.
In the case of c1ccc2cc(COc3n[nH]c4ccccc34)ccc2c1, the Ki [1] is reported as 7 µM, the inhibition [2] is reported as “inactive” and the Ki [3] is reported as 21.7 µM. The Ratio Ki [4] was 3.1.
For Cn1nc(OCc2ccc3ccccc3c2)c2cc([N+](=O)[O-])ccc21, the Ki [1] was 3.5 µM, the inhibition ([2]; filed as antagonist) was “Active” and the Ki [3] was greater than 40 µM. For the same compound, the Ratio Ki [4] was greater than 11.4.
With c1ccc2cc(COc3nn(CCC4CCCCC4)c4ccccc34)ccc2c1 the Ki [1] was greater than 40 µM, the inhibition [2] was “inactive” and the Ki [3] was 0.15 µM. The Ratio Ki [4] was less than 0.004.
With O=[N+]([O-])c1ccc2c(c1)c(OCC1CCCCC1)nn2Cc1ccccc1 the Activity [6] was “Non-Toxic”, the inhibition ([2]; filed as antagonist) was “Active” and the Activity [7] was “inactive”. The inhibition [8] was “Active” and the Ratio Ki [4] was greater than 444.
In the case of Cn1nc(OCc2cccc3ccccc23)c2cc([N+](=O)[O-])ccc21, the Ki [1] is reported as 0.25 µM, the inhibition ([2]; filed as antagonist) is reported as “Active” and the Ki [3] is reported as no less than 40 µM. For the same compound, the Ratio Ki [4] was greater than 160.
In the case of CCCCCn1nc(OCc2ccc3ccccc3c2)c2cc([N+](=O)[O-])ccc21, the inhibition [2] is reported as “inactive” and the Ratio Ki [4] is reported as 1.2.
In the case of CCCCCCC(C)(C)c1cc(OC)c([C@H]2C=C(CO)[C@H]3C[C@@H]2C3(C)C)c(OC)c1, the Activity [9] is reported as “Active”.
With O=[N+]([O-])c1ccc2[nH]nc(OCc3cccc4ccccc34)c2c1 the Ki [1] was 0.9 µM, the inhibition ([2]; filed as antagonist) was “Active” and the Ki [3] was greater than 40 µM. For the same compound, the inhibition [5] was 38% and the Ratio Ki [4] was greater than 44.4.
With Cc1c(C(=O)NN2CCCCC2)nn(-c2ccc(Cl)cc2Cl)c1-c1ccc(I)cc1 the inhibition ([2]; filed as antagonist) was “Active”.
In the case of CCCCCn1nc(OCc2ccc(OC)cc2)c2cc([N+](=O)[O-])ccc21, the inhibition ([2]; filed as antagonist) is reported as “Active” and the Ratio Ki [4] is reported as 1.6.
Nc1ccc2c(c1)c(OCc1ccccc1)nn2Cc1ccccc1 was tested, and the inhibition ([2]; filed as antagonist) was “Active” and the Ratio Ki [4] was 2.5.
For c1ccc2c(COc3n[nH]c4ccccc34)cccc2c1, the Ki [1] was 0.44 µM, the inhibition [2] was “inactive” and the Ki [3] was 1.6 µM. It also gave a Ratio Ki [4] of 3.6.
For O=[N+]([O-])c1ccc2[nH]nc(OCc3ccc4ccccc4c3)c2c1, the Ki [1] was 5 µM, the inhibition [2] was “inactive” and the Ki [3] was 13.6 µM. For the same compound, the Ratio Ki [4] was 2.7.
With CCCn1nc(OCc2ccc3ccccc3c2)c2cc([N+](=O)[O-])ccc21 the Ki [1] was 0.47 µM, the Activity [6] was “Non-Toxic” and the inhibition ([2]; filed as antagonist) was “Active”. The Activity [7] was “inactive”, the Ki [3] was 0.356 µM and the inhibition [8] was “Active”. The Ratio Ki [4] was 0.8.
COc1ccc(COc2n[nH]c3ccccc23)cc1 was tested, and the Ki [1] was 4.5 µM, the inhibition [2] was “inactive” and the Ki [3] was 21 µM. For the same compound, the Ratio Ki [4] was 4.7.
In the case of O=[N+]([O-])c1ccc2c(c1)c(OCc1ccccc1)nn2Cc1ccccc1, the inhibition [2] is reported as “inactive” and the Ratio Ki [4] is reported as 3.
O=[N+]([O-])c1ccc2c(c1)c(OCc1ccc3ccccc3c1)nn2Cc1ccccc1 was tested, and the inhibition [2] was “inactive” and the Ratio Ki [4] was greater than 25.
With CCCCCOc1nn(CCCCC)c2ccc([N+](=O)[O-])cc12 the inhibition [2] was “inactive” and the Ratio Ki [4] was 1.9.
In the case of Cn1nc(OCc2ccc3ccccc3c2)c2ccccc21, the Ki [1] is reported as 10.1 µM, the inhibition ([2]; filed as antagonist) is reported as “Active” and the Ki [3] is reported as 4 µM. It also gave a Ratio Ki [4] of 0.4.
